The record followed here is publication PMC12583737 (Nature Communications, 2025).

The test system of test [1] is V5-tagged FBXO22. In words: Cellular thermal stability shift assay. As to conditions: lysates of HCC515 expressing V5-tagged FBXO22. Format: binding. The method, boiled down:
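It got 10 µM neddylation inhibitor for 10 min, then compound or DMSO for 30 min at room temperature. Aliquots were heated 3 min across 38–71 °C in 3-degree steps and cleared at 20,000 g. Soluble V5-FBXO22 was read by anti-V5 immunoblot.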

The test system of test [2] is SMARCA2-nanoLuc and FBXO22-HaloTag. Briefly: SMARCA2/FBXO22 NanoBRET ternary complex assay in FBXO22 knockout HCC515 cells. The test is classed as cell-based. As to conditions: FBXO22 knockout HCC515, overnight, 10 µM MLN4924. The method, boiled down:
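FBXO22-knockout HCC515 cells were transiently co-transfected with SMARCA2-NanoLuc and FBXO22-HaloTag at a 1:20 ratio (FuGENE HD). They were replated next day at 25,000 per well with or without HaloTag 618 ligand and left overnight. Cells were pretreated 1 h with 10 µM MLN4924, which was kept throughout, then dosed with test compound or a control PROTAC for 24 h. Emissions at 460/618 nm were read 10 min after substrate. Ratio ×1000 gave mBU, with the no-ligand value subtracted. Mean ± sd, n = 2–6.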
(Bioluminescence resonance energy transfer reports proximity on the nanometre scale.)

On to `Nc1nnc(-c2ccccc2O)cc1N1CC2CCC(C1)N2c1ccnc(F)c1` [Compound 7], for which the “thermal stability of FBXO22” value in test [1] is reported as “not observed”.

As for `Cc1ncsc1-c1ccc([C@H](C)NC(=O)[C@@H]2C[C@@H](O)CN2C(=O)[C@@H](c2cc(N3CCC(CN4CCC(OC5CC(Oc6cc(N7C8CCC7CN(c7cc(-c9ccccc9O)nnc7N)C8)ccn6)C5)CC4)CC3)no2)C(C)C)cc1` (some centres unmarked) [Compound A947], the “BRET signal (ternary complex SMARCA2/FBXO22)” value in test [2] was “not observed”.
